# Assay results reported in ChEMBL document CHEMBL1138144 (J Med Chem, 2006).
# Experiments:
# [1] = molecular target: T1, Sodium-dependent dopamine transporter (Homo sapiens, UniProt Q01959); assay: Displacement of [125I]RTI-55 from human DAT expressed in HEK293 cells; assay type: cell-based
# Summary of the method: (§1)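 Membranes from HEK293 cells expressing hDAT or hSERT, grown to 80% confluence, lysed in 2 mM HEPES/1 mM EDTA, spun and resuspended in 0.32 M sucrose. About 10–15 µg protein preincubated 10 min with compound in Krebs-HEPES pH 7.4 (0.1% DMSO final). Filtered on GF/C. Non-specific binding: 5 µM mazindol (DAT) or 5 µM imipramine (SERT). Duplicates, 2–3 experiments, IC50 converted to Ki by Cheng-Prusoff.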
# [2] = molecular target: T1, Sodium-dependent dopamine transporter; assay: Inhibition of [3H] dopamine uptake into human DAT expressed in HEK293 cells; assay type: functional, cell-based
# Summary of the method: (§2)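 Confluent HEK293 cells expressing hDAT or hSERT, scraped into Krebs-HEPES. Preincubated 10 min at 25°C with compound (0.1% DMSO final). Uptake started with [3H]dopamine or [3H]serotonin (20 nM final) and stopped after 10 min by filtration on PEI-soaked GF/C filters. Non-specific uptake: 5 µM mazindol (DAT) or 5 µM imipramine (SERT). IC50 from triplicate 6-concentration curves, 2–3 independent determinations.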
# [3] = molecular target: T2, Sodium-dependent serotonin transporter (Homo sapiens, UniProt P31645); assay: Displacement of [125I]RTI-55 from human SERT expressed in HEK293 cells; assay type: cell-based; summary of the method: as §1
# [4] = molecular target: T2, Sodium-dependent serotonin transporter; assay: Inhibition of [3H] serotonin uptake into human SERT expressed in HEK293 cells; assay type: functional, cell-based; summary of the method: as §2
# [5] = molecular target: T3, Sodium-dependent noradrenaline transporter (Homo sapiens, UniProt P23975); assay: Displacement of [125I]RTI-55 from human NET expressed in HEK293 cells; assay type: cell-based
# [6] = molecular target: T3, Sodium-dependent noradrenaline transporter; assay: Inhibition of [3H] norepinephrine uptake into human NET expressed in HEK293 cells; assay type: functional, cell-based
# [7] = molecular target: T4, 5-hydroxytryptamine receptor 1A (Homo sapiens, UniProt P08908); assay: Inhibitory activity against 5HT1A
# T4 sequence (P08908 whole entry): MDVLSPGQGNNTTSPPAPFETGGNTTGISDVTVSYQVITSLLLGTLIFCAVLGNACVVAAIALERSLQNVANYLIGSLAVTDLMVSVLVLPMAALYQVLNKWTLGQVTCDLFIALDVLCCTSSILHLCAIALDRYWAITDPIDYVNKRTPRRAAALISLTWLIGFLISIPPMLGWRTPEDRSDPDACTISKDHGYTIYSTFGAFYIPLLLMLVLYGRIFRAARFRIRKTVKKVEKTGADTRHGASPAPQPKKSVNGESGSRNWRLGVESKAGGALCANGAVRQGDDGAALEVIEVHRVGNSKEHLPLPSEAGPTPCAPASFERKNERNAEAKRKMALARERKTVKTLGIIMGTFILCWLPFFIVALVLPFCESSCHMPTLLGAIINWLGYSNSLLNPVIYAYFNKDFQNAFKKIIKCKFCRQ
# [8] = molecular target: 5-hydroxytryptamine receptor 1B (Homo sapiens, UniProt P28222); assay: Inhibitory activity against 5HT1B
# [9] = molecular target: T5, 5-hydroxytryptamine receptor 2C (Homo sapiens, UniProt P28335); assay: Inhibitory activity against 5HT1C
# T5 sequence (P28335 whole entry): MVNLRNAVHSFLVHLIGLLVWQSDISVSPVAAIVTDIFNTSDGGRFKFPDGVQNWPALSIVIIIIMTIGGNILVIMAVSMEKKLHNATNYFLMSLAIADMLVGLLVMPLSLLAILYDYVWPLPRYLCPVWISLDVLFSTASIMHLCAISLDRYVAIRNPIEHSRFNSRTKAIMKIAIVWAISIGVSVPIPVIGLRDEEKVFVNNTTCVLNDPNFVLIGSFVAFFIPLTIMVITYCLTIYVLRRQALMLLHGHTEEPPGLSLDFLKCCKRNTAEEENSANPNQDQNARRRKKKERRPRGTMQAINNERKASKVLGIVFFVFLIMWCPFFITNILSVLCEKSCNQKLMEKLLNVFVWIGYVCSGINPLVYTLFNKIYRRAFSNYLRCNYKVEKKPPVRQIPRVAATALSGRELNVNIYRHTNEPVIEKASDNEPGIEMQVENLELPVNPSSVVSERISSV
# D(1A) dopamine receptor = D(1A) dopamine receptor (Homo sapiens, UniProt P21728); assay: Inhibitory activity against dopamine D1
# D(2) dopamine receptor = D(2) dopamine receptor (Homo sapiens, UniProt P14416); assay: Inhibitory activity against dopamine D2
# D(3) dopamine receptor = D(3) dopamine receptor (Homo sapiens, UniProt P35462); assay: Inhibitory activity against dopamine D3
# D(3) dopamine receptor, sequence (P35462 whole entry): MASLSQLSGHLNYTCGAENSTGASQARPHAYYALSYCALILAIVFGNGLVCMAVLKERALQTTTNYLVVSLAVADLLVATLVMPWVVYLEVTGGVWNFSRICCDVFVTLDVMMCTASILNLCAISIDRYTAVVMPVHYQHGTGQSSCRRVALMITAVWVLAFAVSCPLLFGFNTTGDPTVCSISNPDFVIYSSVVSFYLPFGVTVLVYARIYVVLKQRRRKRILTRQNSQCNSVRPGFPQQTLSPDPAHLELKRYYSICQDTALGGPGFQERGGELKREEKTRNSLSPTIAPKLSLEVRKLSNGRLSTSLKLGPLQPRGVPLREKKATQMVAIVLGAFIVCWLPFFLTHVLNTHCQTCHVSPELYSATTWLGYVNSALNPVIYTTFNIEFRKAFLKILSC
# D(1A) dopamine receptor, sequence (P21728 whole entry): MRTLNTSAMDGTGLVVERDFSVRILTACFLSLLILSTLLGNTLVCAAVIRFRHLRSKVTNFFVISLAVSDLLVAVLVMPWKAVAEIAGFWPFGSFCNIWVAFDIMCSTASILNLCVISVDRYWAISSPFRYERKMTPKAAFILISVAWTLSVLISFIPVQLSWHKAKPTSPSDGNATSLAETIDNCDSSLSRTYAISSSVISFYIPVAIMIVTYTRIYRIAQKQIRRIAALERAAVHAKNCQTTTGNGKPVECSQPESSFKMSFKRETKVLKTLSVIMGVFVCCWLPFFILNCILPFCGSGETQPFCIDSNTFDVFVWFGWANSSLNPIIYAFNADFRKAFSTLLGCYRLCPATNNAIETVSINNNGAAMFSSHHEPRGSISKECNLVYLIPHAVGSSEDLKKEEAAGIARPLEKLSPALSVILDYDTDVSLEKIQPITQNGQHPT
# D(2) dopamine receptor, sequence (P14416 whole entry): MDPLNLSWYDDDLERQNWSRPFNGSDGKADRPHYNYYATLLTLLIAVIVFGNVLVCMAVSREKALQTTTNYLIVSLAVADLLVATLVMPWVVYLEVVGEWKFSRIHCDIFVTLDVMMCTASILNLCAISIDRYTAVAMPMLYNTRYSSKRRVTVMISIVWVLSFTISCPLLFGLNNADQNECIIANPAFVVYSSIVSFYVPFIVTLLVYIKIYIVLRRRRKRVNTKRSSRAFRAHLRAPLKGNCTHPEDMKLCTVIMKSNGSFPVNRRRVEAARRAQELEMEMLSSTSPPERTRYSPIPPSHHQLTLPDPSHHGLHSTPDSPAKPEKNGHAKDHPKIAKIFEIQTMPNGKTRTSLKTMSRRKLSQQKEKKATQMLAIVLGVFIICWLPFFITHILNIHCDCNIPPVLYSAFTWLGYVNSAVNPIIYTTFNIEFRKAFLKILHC
# T2 sequence (P31645 whole entry): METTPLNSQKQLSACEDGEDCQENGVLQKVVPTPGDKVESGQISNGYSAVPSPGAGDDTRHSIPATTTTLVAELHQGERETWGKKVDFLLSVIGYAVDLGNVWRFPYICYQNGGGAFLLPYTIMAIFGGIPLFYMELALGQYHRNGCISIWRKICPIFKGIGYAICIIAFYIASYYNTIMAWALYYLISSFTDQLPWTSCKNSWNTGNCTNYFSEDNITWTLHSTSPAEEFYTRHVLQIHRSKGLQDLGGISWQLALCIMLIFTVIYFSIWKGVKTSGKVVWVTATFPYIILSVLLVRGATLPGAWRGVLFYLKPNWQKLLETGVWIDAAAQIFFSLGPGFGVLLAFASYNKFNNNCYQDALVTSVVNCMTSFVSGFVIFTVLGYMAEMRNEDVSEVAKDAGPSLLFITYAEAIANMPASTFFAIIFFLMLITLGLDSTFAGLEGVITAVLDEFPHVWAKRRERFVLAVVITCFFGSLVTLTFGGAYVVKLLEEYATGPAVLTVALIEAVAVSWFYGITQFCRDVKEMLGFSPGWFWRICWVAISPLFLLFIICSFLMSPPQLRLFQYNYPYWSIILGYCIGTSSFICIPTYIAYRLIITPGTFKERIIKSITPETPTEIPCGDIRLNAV
# T1 sequence (Q01959 whole entry): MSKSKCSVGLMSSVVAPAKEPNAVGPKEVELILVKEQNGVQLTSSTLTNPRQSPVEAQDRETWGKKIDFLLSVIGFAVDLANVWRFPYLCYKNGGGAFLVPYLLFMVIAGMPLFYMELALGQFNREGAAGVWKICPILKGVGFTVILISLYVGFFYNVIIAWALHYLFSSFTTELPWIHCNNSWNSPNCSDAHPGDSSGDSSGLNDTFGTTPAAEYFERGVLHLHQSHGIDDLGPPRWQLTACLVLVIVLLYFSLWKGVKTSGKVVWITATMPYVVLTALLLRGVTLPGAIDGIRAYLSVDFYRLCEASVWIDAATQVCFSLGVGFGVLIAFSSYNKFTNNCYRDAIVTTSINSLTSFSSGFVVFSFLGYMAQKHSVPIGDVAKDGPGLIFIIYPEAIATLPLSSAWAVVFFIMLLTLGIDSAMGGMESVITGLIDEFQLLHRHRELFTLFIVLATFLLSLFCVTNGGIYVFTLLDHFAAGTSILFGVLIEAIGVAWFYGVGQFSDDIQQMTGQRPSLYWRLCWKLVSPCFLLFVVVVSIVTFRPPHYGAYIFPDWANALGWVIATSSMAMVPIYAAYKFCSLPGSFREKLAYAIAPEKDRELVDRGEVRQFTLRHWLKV
# 5-hydroxytryptamine receptor 1B, sequence (P28222 whole entry): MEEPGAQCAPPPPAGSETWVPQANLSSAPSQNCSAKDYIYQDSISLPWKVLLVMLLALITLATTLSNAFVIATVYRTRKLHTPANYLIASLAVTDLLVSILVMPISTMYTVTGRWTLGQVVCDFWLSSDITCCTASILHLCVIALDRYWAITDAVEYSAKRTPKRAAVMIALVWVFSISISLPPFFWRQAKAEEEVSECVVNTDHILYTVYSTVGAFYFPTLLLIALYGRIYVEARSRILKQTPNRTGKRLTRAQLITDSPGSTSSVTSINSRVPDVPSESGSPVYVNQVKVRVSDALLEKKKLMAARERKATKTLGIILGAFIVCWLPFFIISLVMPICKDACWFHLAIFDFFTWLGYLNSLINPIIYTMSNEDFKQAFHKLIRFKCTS
# T3 sequence (P23975 whole entry): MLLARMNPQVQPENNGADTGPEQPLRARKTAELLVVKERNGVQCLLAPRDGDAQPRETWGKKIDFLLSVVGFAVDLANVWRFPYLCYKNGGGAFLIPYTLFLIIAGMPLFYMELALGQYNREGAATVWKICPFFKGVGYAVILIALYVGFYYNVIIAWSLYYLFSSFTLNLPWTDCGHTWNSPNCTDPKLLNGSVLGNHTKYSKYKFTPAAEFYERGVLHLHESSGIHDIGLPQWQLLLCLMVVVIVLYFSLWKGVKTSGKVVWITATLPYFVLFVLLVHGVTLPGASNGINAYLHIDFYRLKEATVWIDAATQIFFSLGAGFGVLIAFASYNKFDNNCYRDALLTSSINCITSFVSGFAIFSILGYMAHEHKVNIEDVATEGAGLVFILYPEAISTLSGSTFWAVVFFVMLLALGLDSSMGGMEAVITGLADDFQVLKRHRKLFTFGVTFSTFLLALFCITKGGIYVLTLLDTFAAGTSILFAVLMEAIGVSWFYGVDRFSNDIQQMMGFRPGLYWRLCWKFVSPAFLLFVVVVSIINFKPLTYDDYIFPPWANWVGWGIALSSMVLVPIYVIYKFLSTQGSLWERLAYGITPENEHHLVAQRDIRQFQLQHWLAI
SMILES,Ki [1] [nM],IC50 [2] [nM],Ki [3] [nM],IC50 [4] [nM],Ki [5] [nM],IC50 [6] [nM],IC50 [7] [nM],IC50 [8] [nM],IC50 [9] [nM],IC50 (D(1A) dopamine receptor) [nM],IC50 (D(2) dopamine receptor) [nM],IC50 (D(3) dopamine receptor) [nM]
CCCC(C(=O)c1ccccc1C)N1CCCC1 (stereo unspecified),59.7,63,3720,2020,425,19.7,> 10000,> 10000,> 10000,> 10000,> 10000,> 10000
CCCC(C(=O)c1ccc(-c2cccs2)cc1)N1CCCC1 (stereo unspecified),460,539,3320,1960,370,263,> 10000,> 10000,> 10000,> 10000,> 10000,> 10000
CCC[C@@H](C(=O)c1ccc(C)cc1)N1CCCC1,18.1,16.3,2220,1070,109,11.3,> 10000,> 10000,> 10000,> 10000,> 10000,> 10000
